Test results as given in ChEMBL document CHEMBL3779802, “Synthesis of hybrid 4-deoxypodophyllotoxin-5-fluorouracil compounds that inhibit cellular migration and induce cell cycle arrest” (Bioorg Med Chem Lett, 2016).
Calls of active or inactive are those of the source. The rule behind the calls is not given here.

Key:
[1] = system: HeLa; test: Cytotoxicity against human HeLa cells assessed as growth inhibition after 48 hrs by MTT assay; type: functional, cell-based
Outline: (§1)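 MTT assay with 48 h drug exposure on HeLa, A549, HCT-8 and HepG2 tumour cells and normal lung fibroblast WI-38. IC50 reported as the mean of three independent experiments.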

[2] = system: A549; test: Cytotoxicity against human A549 cells assessed as growth inhibition after 48 hrs by MTT assay; type: functional, cell-based; conditions: A549, 48 h; outline: as §1
[3] = Cytotoxicity against human HCT8 cells assessed as growth inhibition after 48 hrs by MTT assay; type: functional, cell-based; conditions: HCT-8, 48 h; outline: as §1
[4] = system: HepG2; test: Cytotoxicity against human HepG2 cells assessed as growth inhibition after 48 hrs by MTT assay; type: functional, cell-based; conditions: HepG2, 48 h; outline: as §1
[5] = Cytotoxicity against human WI38 cells assessed as growth inhibition after 48 hrs by MTT assay; type: cell-based; conditions: WI-38, 48 h; outline: as §1
[6] = system: A549; test: Induction of apoptosis in human A549 cells assessed as nuclear fragmentation at 0.3 to 1 uM after 24 hrs by DAPI staining based fluorescence microscopy; type: functional, cell-based
Outline: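 A549 cells treated with 0, 0.3 or 1 μM for 24 h, stained with DAPI and viewed by fluorescence microscopy at 200×. Nuclei scored for fragmentation and loss of normal morphology.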

[7] = system: A549; test: Cell cycle arrest in human A549 cells assessed as accumulation at G2/M phase after 24 hrs by propidium iodide staining based flow cytometry; type: functional
[8] = system: A549; test: Cell cycle arrest in human A549 cells assessed as accumulation at G1 phase at 0.1 uM after 24 hrs by propidium iodide staining based flow cytometry (reference value: 58.3%); type: functional
[9] = system: A549; test: Cell cycle arrest in human A549 cells assessed as accumulation at G1 phase at 0.5 uM after 24 hrs by propidium iodide staining based flow cytometry (reference value: 58.3%); type: functional
[10] = system: A549; test: Cell cycle arrest in human A549 cells assessed as accumulation at S phase at 0.1 uM after 24 hrs by propidium iodide staining based flow cytometry (reference value: 19.3%); type: functional
[11] = system: A549; test: Cell cycle arrest in human A549 cells assessed as accumulation at S phase at 0.5 uM after 24 hrs by propidium iodide staining based flow cytometry (reference value: 19.3%); type: functional
[12] = system: A549; test: Cell cycle arrest in human A549 cells assessed as accumulation at G2/M phase at 0.1 uM after 24 hrs by propidium iodide staining based flow cytometry (reference value: 22.4%); type: functional
[13] = system: A549; test: Cell cycle arrest in human A549 cells assessed as accumulation at G2/M phase at 0.5 uM after 24 hrs by propidium iodide staining based flow cytometry (reference value: 22.4%); type: functional
[14] = system: A549; test: Upregulation of cyclinB1 expression in human A549 cells at 0.5 to 2 uM after 24 hrs by Western blot analysis; type: functional, cell-based
Outline: (§2)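 Western blot for cdc2, p-cdc2 and cyclin B1 in A549 cells treated with vehicle, 0.5 or 2 μM for 24 h.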

[15] = system: A549; test: Upregulation of cdc2 expression in human A549 cells at 0.5 to 2 uM after 24 hrs by Western blot analysis; type: functional, cell-based; outline: as §2
[16] = system: A549; test: Downregulation of p-cdc2 expression in human A549 cells at 0.5 to 2 uM after 24 hrs by Western blot analysis; type: functional, cell-based; outline: as §2
[17] = system: A549; test: Antimigratory activity in human A549 cells at 1 uM after 12 hrs by crystal violet staining based transwell migration assay; type: functional; conditions: A549, 12 h
Outline: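 Transwell migration of A549 cells exposed to vehicle, 0.3 or 1 μM for 12 h. Stained migrated cells imaged at 200× and counted. Inhibition expressed relative to untreated control; mean ± SD of three independent experiments.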

[18] = system: A549; test: Upregulation of TIMP-1 expression in human A549 cells at 0.5 to 2 uM after 24 hrs by Western blot analysis; type: functional, cell-based
[19] = system: A549; test: Downregulation of MMP-9 expression in human A549 cells at 0.5 to 2 uM after 24 hrs by Western blot analysis; type: functional, cell-based
[20] = system: A549; test: Upregulation of TIMP-1 expression in human A549 cells at 0.1 to 5 uM after 24 hrs by ELISA; type: functional, cell-based
[21] = system: A549; test: Downregulation of MMP-9 expression in human A549 cells at 0.1 to 5 uM after 24 hrs by ELISA; type: functional, cell-based
Outline: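 MMP-9 in A549 cells measured by ELISA after 24 h exposure to 0, 0.1, 0.5, 1.5 or 5.0 μM. Mean ± SD, n = 3.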

[22] = system: A549; test: Cell cycle arrest in human A549 cells assessed as decrease in cell level at G1 phase after 24 hrs by propidium iodide staining based flow cytometry; type: functional

`COc1cc([C@@H]2c3cc4c(cc3C[C@H]3COC(=O)[C@@H]32)OCO4)cc(OC)c1OC(=O)NCCCNC(=O)Cn1cc(F)c(=O)[nH]c1=O` gave an IC50 [1] of 15.8 µM, an IC50 [2] of 11.7 µM and an IC50 [3] of 5.26 µM. The IC50 [4] was over 100 µM and the IC50 [5] was 109 µM.
For `COc1cc([C@@H]2c3cc4c(cc3C[C@H]3COC(=O)[C@@H]32)OCO4)cc(OC)c1OC(=O)N1CCN(CCCCn2cc(F)c(=O)[nH]c2=O)CC1`, the IC50 [1] was 13.2 µM, the IC50 [2] was 2.14 µM and the IC50 [3] was 9.18 µM. It also gave an IC50 [4] of 20.2 µM and an IC50 [5] of 104 µM.
Work on `COc1cc([C@@H]2c3cc4c(cc3C[C@H]3COC(=O)[C@@H]32)OCO4)cc(OC)c1OC(=O)CCC(=O)NCCCCCCNC(=O)Cn1cc(F)c(=O)[nH]c1=O` yielded an IC50 [1] of 4.03 µM, an IC50 [2] of 0.27 µM and an IC50 [3] of 1.01 µM. For the same compound, the IC50 [4] was 0.45 µM, the IC50 [5] was 114 µM and the Activity [6] was “Active”. For the same compound, the Activity [7] was “Dose-dependent effect”, the Activity [8] was 7.7% and the Activity [9] was 0.1%. The Activity [10] was 45.1%, the Activity [11] was 35.4% and the Activity [12] was 47.2%. For the same compound, the Activity [13] was 64.5%, the Activity [14] was “Active” and the Activity [15] was “Active”. The Activity [16] was “Active”, the inhibition at 1 µM [17] was 47% and the Activity [18] was “Active”. For the same compound, the Activity [19] was “Active”, the Activity [20] was “Active” and the Activity [21] was “Active”. The Activity [22] was “Dose-dependent effect”.
`COc1cc([C@@H]2c3cc4c(cc3C[C@H]3COC(=O)[C@@H]32)OCO4)cc(OC)c1OC(=O)CCC(=O)N1CCN(C(=O)Cn2cc(F)c(=O)[nH]c2=O)CC1` gave an IC50 [1] of 15 µM, an IC50 [2] of 1.35 µM and an IC50 [3] of 9.01 µM. The IC50 [4] was 11.5 µM and the IC50 [5] was 112 µM.
`O=c1[nH]cc(F)c(=O)[nH]1` [FLUOROURACIL] showed an IC50 [3] of 32.3 µM, an IC50 [4] of 41.6 µM and an IC50 [5] of 38.9 µM.
For `COc1cc([C@@H]2c3cc4c(cc3C[C@H]3COC(=O)[C@@H]32)OCO4)cc(OC)c1O` [4'-DEMETHYLDEOXYPODOPHYLLOTOXIN], the IC50 [2] was 3.9 µM, the IC50 [3] was 9.81 µM and the IC50 [4] was 16.5 µM. It also gave an IC50 [5] of 78.5 µM.
Compound `COc1cc([C@@H]2c3cc4c(cc3C[C@H]3COC(=O)[C@@H]32)OCO4)cc(OC)c1OC(=O)NCCCCCCNC(=O)Cn1cc(F)c(=O)[nH]c1=O` has an IC50 [1] of 13.2 µM, an IC50 [2] of 0.14 µM and an IC50 [3] of 2.04 µM. The IC50 [4] was 11.7 µM and the IC50 [5] was 87 µM.
`COc1cc([C@@H]2c3cc4c(cc3[C@@H](O[C@@H]3O[C@@H]5CO[C@@H](C)O[C@H]5[C@H](O)[C@H]3O)[C@H]3COC(=O)[C@H]23)OCO4)cc(OC)c1O` [ETOPOSIDE] showed an IC50 [1] of 12.1 µM, an IC50 [2] of 23.9 µM and an IC50 [3] of 10.9 µM. For the same compound, the IC50 [4] was 27.1 µM and the IC50 [5] was 35.8 µM.
In the case of `COc1cc([C@@H]2c3cc4c(cc3C[C@H]3COC(=O)[C@@H]32)OCO4)cc(OC)c1OC(=O)NCCCCNC(=O)Cn1cc(F)c(=O)[nH]c1=O`, the IC50 [1] is reported as 9.58 µM, the IC50 [2] is reported as 23.9 µM and the IC50 [3] is reported as 8.53 µM. It also gave an IC50 [4] of 22.3 µM and an IC50 [5] of 85.5 µM.
Work on `COc1cc([C@@H]2c3cc4c(cc3C[C@H]3COC(=O)[C@@H]32)OCO4)cc(OC)c1OC(=O)N1CCN(C(=O)Cn2cc(F)c(=O)[nH]c2=O)CC1` yielded an IC50 [1] of 11.2 µM, an IC50 [2] of 2.41 µM and an IC50 [3] of 17.6 µM. The IC50 [4] was 14.3 µM and the IC50 [5] was 121 µM.
